Values after ≈ are worked out from the molar mass of the structure shown.

A word on the MIC: it is the least concentration at which growth counts as inhibited. A high value points to weaker potency.

Holding throughout (format): functional
One assay relates to Cryptococcus neoformans. The assay is described as follows: Antifungal activity against Cryptococcus neoformans by disc diffusion method. In outline:
(§1)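 Fungi were screened first by disc diffusion on corn meal agar, with M-3 broth susceptibility test medium. MIC was then determined by broth dilution.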
On the technique in general: Agar diffusion results depend on both activity and mobility in agar.

The subject of another assay is Aspergillus fumigatus. The assay is described as follows: Antifungal activity against Aspergillus fumigatus by disc diffusion method. In outline:
as §1

For a further assay, the system named is Candida albicans. The assay is described as follows: Antifungal activity against Candida albicans by disc diffusion method. The method, boiled down:
as §1

The next assay relates to Talaromyces marneffei. The assay is described as follows: Antifungal activity against Penicillium marneffei by disc diffusion method. In outline:
as §1

A further assay has as its system Mucor. The assay is described as follows: Antifungal activity against Mucor sp. by disc diffusion method. The method, boiled down: as §1
For another assay, the system named is Streptococcus. The assay is described as follows: Antibacterial activity against Streptococcus group D after 18 to 24 hrs by disc diffusion method. The method, boiled down: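 Kirby-Bauer disc diffusion: sterile 6 mm filter-paper discs impregnated with compound at 1.5, 1.1, 0.57, 0.28, 0.14 and 0.07 per mL. Discs showing zones were followed by broth dilution: doubling dilutions in 50% DMSO–H2O, inoculum to 0.5 McFarland, 37 °C for 18–24 h. MIC was the lowest dilution preventing visible turbidity. The initial solution (12.5% DMSO) was not scored.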

With `C=CCSC[C@H]1O[C@@H](n2c(CC)nc3c([N+](=O)[O-])cccc32)[C@H](O)[C@@H]1O`, the MIC with Cryptococcus neoformans, against Aspergillus fumigatus, against Candida albicans, with Talaromyces marneffei and with Mucor was 2 µM (≈ 0.759 µg/mL) each time.

As for `CCOC(=O)CCSC[C@H]1O[C@@H](n2cnc3c(N)cccc32)[C@H](O)[C@@H]1O`, the MIC with Cryptococcus neoformans worked out at 0.38 µM (≈ 0.145 µg/mL); against Aspergillus fumigatus, 0.38 µM (≈ 0.145 µg/mL); against Candida albicans, 0.38 µM (≈ 0.145 µg/mL); against Talaromyces marneffei it was 0.38 µM (≈ 0.145 µg/mL); with Streptococcus, 0.19 µM (≈ 0.0725 µg/mL); in the assay on Mucor, 0.38 µM (≈ 0.145 µg/mL).

Consider `C=CCSC[C@H]1O[C@@H](n2cnc3c([N+](=O)[O-])cccc32)[C@H](O)[C@@H]1O`, for which the minimum inhibitory concentration (MIC) in the assay with Cryptococcus neoformans came out at 0.38 µM (≈ 0.134 µg/mL); in the assay on Aspergillus fumigatus, 0.38 µM (≈ 0.134 µg/mL); in the assay on Candida albicans, 0.38 µM (≈ 0.134 µg/mL); in the assay with Talaromyces marneffei, 0.38 µM (≈ 0.134 µg/mL); against Streptococcus, 1.25 µM (≈ 0.439 µg/mL); against Mucor, 0.38 µM (≈ 0.134 µg/mL).

`Clc1ccc(COC(Cn2ccnc2)c2ccc(Cl)cc2Cl)c(Cl)c1` (stereo not given) [MICONAZOLE]: the MIC in the assay on Cryptococcus neoformans, against Aspergillus fumigatus, against Candida albicans, against Talaromyces marneffei and against Mucor was 0.77 µM (≈ 0.32 µg/mL) throughout.

Regarding `Nc1ncnc2c1ncn2[C@@H]1O[C@H](CSCCC(=O)O)[C@@H](O)[C@H]1O`, the MIC was 1.5 µM (≈ 0.533 µg/mL) with Cryptococcus neoformans; 1.5 µM (≈ 0.533 µg/mL) with Aspergillus fumigatus; 1.5 µM (≈ 0.533 µg/mL) against Candida albicans; 1.5 µM (≈ 0.533 µg/mL) in the assay on Talaromyces marneffei; 0.755 µM (≈ 0.268 µg/mL) against Streptococcus; 1.5 µM (≈ 0.533 µg/mL) with Mucor.

Turning to `OC(Cn1cncn1)(Cn1cncn1)c1ccc(F)cc1F` [FLUCONAZOLE], the MIC against Cryptococcus neoformans, against Aspergillus fumigatus, against Candida albicans, against Talaromyces marneffei and against Mucor was 0.52 µM (≈ 0.159 µg/mL) throughout.

Regarding `Nc1cccc2c1ncn2[C@@H]1O[C@H](CSCCC(=O)O)[C@@H](O)[C@H]1O`, the MIC with Cryptococcus neoformans came out at 0.75 µM (≈ 0.265 µg/mL); with Aspergillus fumigatus, 0.75 µM (≈ 0.265 µg/mL); against Candida albicans it was 0.75 µM (≈ 0.265 µg/mL); against Talaromyces marneffei, 0.75 µM (≈ 0.265 µg/mL); in the assay with Streptococcus, 0.38 µM (≈ 0.134 µg/mL); with Mucor it was 0.75 µM (≈ 0.265 µg/mL).

In the assay with Streptococcus, `CN[C@H](CC(C)C)C(=O)N[C@H]1C(=O)N[C@@H](CC(N)=O)C(=O)N[C@H]2C(=O)N[C@H]3C(=O)N[C@H](C(=O)N[C@H](C(=O)O)c4cc(O)cc(O)c4-c4cc3ccc4O)[C@H](O)c3ccc(c(Cl)c3)Oc3cc2cc(c3O[C@@H]2O[C@H](CO)[C@@H](O)[C@H](O)[C@H]2O[C@H]2C[C@](C)(N)[C@H](O)[C@H](C)O2)Oc2ccc(cc2Cl)[C@H]1O` [VANCOMYCIN] came in with an MIC of 0.78 µM (≈ 1.13 µg/mL).

Values taken from ChEMBL document CHEMBL1140527, “Synthesis and antimicrobial activity of some novel nucleoside analogues of adenosine and 1,3-dideazaadenosine” (2007).
